# Experimental data reported in ChEMBL document CHEMBL1156500, “Characterization of the metabolic activation of hepatitis C virus nucleoside inhibitor beta-D-2'-Deoxy-2'-fluoro-2'-C-methylcytidine (PSI-6130) and identification of a novel active 5'-triphosphate species” (J Biol Chem, 2007).
# Columns and labels:
# Assay type in all cases: ADME, cell-based
# Settings in all cases: hepatocytes
# Hepatocyte [1] = test: Drug uptake in human hepatocyte at 2 uM after 24 hrs assessed as 1-((2R,3R,4R,5R)-3-fluoro-4-hydroxy-5-(hydroxymethyl)-3-methyl-tetrahydrofuran-2-yl)pyrimidine-2,4(1H,3H)-dione tri phosphate level per 10^6 cells
# In short: (§1)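 Primary human hepatocytes from 3 donors were plated on collagen and recovered for ≥18 h. They were exposed for 24 h, in duplicate, to 0–250 μM drug: 3H-labelled material diluted with unlabelled compound. Total intracellular radioactivity and individual phosphates were measured in methanol extracts by SAX HPLC with radiometric detection. Results are pmol/10^6 cells, mean ± S.D.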
# Hepatocyte [2] = test: Drug uptake in human hepatocyte at 10 uM after 24 hrs assessed as 1-((2R,3R,4R,5R)-3-fluoro-4-hydroxy-5-(hydroxymethyl)-3-methyl-tetrahydrofuran-2-yl)pyrimidine-2,4(1H,3H)-dione tri phosphate level per 10^6 cells; in short: as §1
# Hepatocyte [3] = test: Drug uptake in human hepatocyte at 25 uM after 24 hrs assessed as 1-((2R,3R,4R,5R)-3-fluoro-4-hydroxy-5-(hydroxymethyl)-3-methyl-tetrahydrofuran-2-yl)pyrimidine-2,4(1H,3H)-dione tri phosphate level per 10^6 cells; in short: as §1
# Hepatocyte [4] = test: Drug uptake in human hepatocyte at 50 uM after 24 hrs assessed as 1-((2R,3R,4R,5R)-3-fluoro-4-hydroxy-5-(hydroxymethyl)-3-methyl-tetrahydrofuran-2-yl)pyrimidine-2,4(1H,3H)-dione tri phosphate level per 10^6 cells; in short: as §1
# Hepatocyte [5] = test: Drug uptake in human hepatocyte at 100 uM after 24 hrs assessed as 1-((2R,3R,4R,5R)-3-fluoro-4-hydroxy-5-(hydroxymethyl)-3-methyl-tetrahydrofuran-2-yl)pyrimidine-2,4(1H,3H)-dione tri phosphate level per 10^6 cells; in short: as §1
# Hepatocyte [6] = test: Drug uptake in human hepatocyte at 250 uM after 24 hrs assessed as 1-((2R,3R,4R,5R)-3-fluoro-4-hydroxy-5-(hydroxymethyl)-3-methyl-tetrahydrofuran-2-yl)pyrimidine-2,4(1H,3H)-dione tri phosphate level per 10^6 cells; in short: as §1
# Hepatocyte [7] = test: Drug uptake in human hepatocyte at 2 uM after 16 hrs assessed as 1-((2R,3R,4R,5R)-3-fluoro-4-hydroxy-5-(hydroxymethyl)-3-methyl-tetrahydrofuran-2-yl)pyrimitrine-2,4(1H,3H)-trione tri phosphate level per 10^6 cells
# In short: (§2)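 Primary human hepatocytes from 4 donors were plated at 1.5 million cells/well on collagen and recovered for ≥18 h. They were dosed with 3H-labelled drug at 2 μM (10 μCi/ml) for 1–72 h, in duplicate, at 37°C. Cold 60% methanol extracts were run on SAX ion-exchange HPLC with radiometric detection and compared with reference standards. Results are pmol/10^6 cells, mean ± S.D.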
# Hepatocyte [8] = test: Drug uptake in human hepatocyte at 2 uM after 24 hrs assessed as 1-((2R,3R,4R,5R)-3-fluoro-4-hydroxy-5-(hydroxymethyl)-3-methyl-tetrahydrofuran-2-yl)[…] tri phosphate level per 10^6 cells; in short: as §2
# Hepatocyte [9] = test: Drug uptake in human hepatocyte at 2 uM after 48 hrs assessed as 1-((2R,3R,4R,5R)-3-fluoro-4-hydroxy-5-(hydroxymethyl)-3-methyl-tetrahydrofuran-2-yl)pyrimitrine-2,4(1H,3H)-trione tri phosphate level per 10^6 cells; in short: as §2
# Hepatocyte [10] = test: Drug uptake in human hepatocyte at 2 uM after 72 hrs assessed as 1-((2R,3R,4R,5R)-3-fluoro-4-hydroxy-5-(hydroxymethyl)-3-methyl-tetrahydrofuran-2-yl)[…] tri phosphate level per 10^6 cells; in short: as §2
# Hepatocyte [11] = test: Drug uptake in human hepatocyte at 2 uM after 24 hrs assessed per 10^6 cells
# Hepatocyte [12] = test: Drug uptake in human hepatocyte at 10 uM after 24 hrs assessed per 10^6 cells; in short: as §1
# Hepatocyte [13] = test: Drug uptake in human hepatocyte at 25 uM after 24 hrs assessed per 10^6 cells; in short: as §1
# Hepatocyte [14] = test: Drug uptake in human hepatocyte at 50 uM after 24 hrs assessed per 10^6 cells; in short: as §1
# Hepatocyte [15] = test: Drug uptake in human hepatocyte at 2 uM after 24 hrs assessed as 4-amino-1-((2R,3R,4R,5R)-3-fluoro-4-hydroxy-5-(hydroxymethyl)-3-methyl-tetrahydrofuran-2-yl)pyrimidin-2(1H)-one di phosphate level per 10^6 cells; in short: as §1
# Hepatocyte [16] = test: Drug uptake in human hepatocyte at 10 uM after 24 hrs assessed as 4-amino-1-((2R,3R,4R,5R)-3-fluoro-4-hydroxy-5-(hydroxymethyl)-3-methyl-tetrahydrofuran-2-yl)pyrimidin-2(1H)-one di phosphate level per 10^6 cells; in short: as §1
# Hepatocyte [17] = test: Drug uptake in human hepatocyte at 25 uM after 24 hrs assessed as 4-amino-1-((2R,3R,4R,5R)-3-fluoro-4-hydroxy-5-(hydroxymethyl)-3-methyl-tetrahydrofuran-2-yl)pyrimidin-2(1H)-one di phosphate level per 10^6 cells; in short: as §1
# Hepatocyte [18] = test: Drug uptake in human hepatocyte at 50 uM after 24 hrs assessed as 4-amino-1-((2R,3R,4R,5R)-3-fluoro-4-hydroxy-5-(hydroxymethyl)-3-methyl-tetrahydrofuran-2-yl)pyrimidin-2(1H)-one di phosphate level per 10^6 cells; in short: as §1
# Hepatocyte [19] = test: Drug uptake in human hepatocyte at 100 uM after 24 hrs assessed as 4-amino-1-((2R,3R,4R,5R)-3-fluoro-4-hydroxy-5-(hydroxymethyl)-3-methyl-tetrahydrofuran-2-yl)pyrimidin-2(1H)-one di phosphate level per 10^6 cells; in short: as §1
# Hepatocyte [20] = test: Drug uptake in human hepatocyte at 250 uM after 24 hrs assessed as 4-amino-1-((2R,3R,4R,5R)-3-fluoro-4-hydroxy-5-(hydroxymethyl)-3-methyl-tetrahydrofuran-2-yl)pyrimidin-2(1H)-one di phosphate level per 10^6 cells; in short: as §1
# Hepatocyte [21] = test: Drug uptake in human hepatocyte at 2 uM after 24 hrs assessed as 1-((2R,3R,4R,5R)-3-fluoro-4-hydroxy-5-(hydroxymethyl)-3-methyl-tetrahydrofuran-2-yl)pyrimidine-2,4(1H,3H)-dione di phosphate level per 10^6 cells; in short: as §1
# Hepatocyte [22] = test: Drug uptake in human hepatocyte at 10 uM after 24 hrs assessed as 1-((2R,3R,4R,5R)-3-fluoro-4-hydroxy-5-(hydroxymethyl)-3-methyl-tetrahydrofuran-2-yl)pyrimidine-2,4(1H,3H)-dione di phosphate level per 10^6 cells; in short: as §1
# Hepatocyte [23] = test: Drug uptake in human hepatocyte at 25 uM after 24 hrs assessed as 1-((2R,3R,4R,5R)-3-fluoro-4-hydroxy-5-(hydroxymethyl)-3-methyl-tetrahydrofuran-2-yl)pyrimidine-2,4(1H,3H)-dione di phosphate level per 10^6 cells; in short: as §1
# Hepatocyte [24] = test: Drug uptake in human hepatocyte at 50 uM after 24 hrs assessed as 1-((2R,3R,4R,5R)-3-fluoro-4-hydroxy-5-(hydroxymethyl)-3-methyl-tetrahydrofuran-2-yl)pyrimidine-2,4(1H,3H)-dione di phosphate level per 10^6 cells; in short: as §1
smiles,measurement,setting,value
C[C@@]1(F)[C@H](O)[C@@H](CO)O[C@H]1n1ccc(N)nc1=O,Drug uptake,Hepatocyte [1],2.4 pmol
same,Drug uptake,Hepatocyte [2],9.6 pmol
same,Drug uptake,Hepatocyte [3],21.7 pmol
same,Drug uptake,Hepatocyte [4],34.9 pmol
same,Drug uptake,Hepatocyte [5],71.2 pmol
same,Drug uptake,Hepatocyte [6],84 pmol
same,Drug uptake,Hepatocyte [7],0.6 pmol
same,Drug uptake,Hepatocyte [8],1.3 pmol
same,Drug uptake,Hepatocyte [9],2 pmol
same,Drug uptake,Hepatocyte [10],2 pmol
same,Drug uptake,Hepatocyte [11],34.5 pmol
same,Drug uptake,Hepatocyte [12],165.5 pmol
same,Drug uptake,Hepatocyte [13],439.1 pmol
same,Drug uptake,Hepatocyte [14],847.9 pmol
same,Drug uptake,Hepatocyte [15],0.3 pmol
same,Drug uptake,Hepatocyte [16],2.4 pmol
same,Drug uptake,Hepatocyte [17],3.4 pmol
same,Drug uptake,Hepatocyte [18],8.2 pmol
same,Drug uptake,Hepatocyte [19],13.4 pmol
same,Drug uptake,Hepatocyte [20],19.6 pmol
same,Drug uptake,Hepatocyte [21],0.9 pmol
same,Drug uptake,Hepatocyte [22],4.8 pmol
same,Drug uptake,Hepatocyte [23],9.5 pmol
same,Drug uptake,Hepatocyte [24],20.3 pmol
